Screening results deposited in PubChem BioAssay by several laboratories.
The list is not random: actives were taken first. Their share in the collection is about 2.7%.
CSN inh: inhibitors of CSN-mediated cullin deneddylation, primary screen, biochemical, fluorescence polarization, uHTS; 360,000 compounds, 0.38% hits; inhibition, % at 12.5 µM; Purified CSN, SCF-Nedd8-OG deneddylation; AID 651999, 2013;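 active means pattern-corrected inhibition above about 35%, with an unprinted fluorescence ratio check between 0.5 and 1.5, limit read from the data, passing the limit was not always enough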;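 further: 0% = enzyme with substrate and 100% = substrate without enzyme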
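Material: purified human Csn5 enzyme expressed in HEK293T cells / Medium: Tris buffer pH 7.5, NaCl, DTT, Tween-20, trehalose, ovalbumin / Compound dosing: 12.5 µM single point / Schedule: 90 min incubation of compound, enzyme and substrate at room temperature / Signal: fluorescence polarization of the substrate / Control set: no-enzyme wells high, enzyme-with-substrate wells low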
Rpn11 block: Rpn11 (PSMD14) deubiquitinase inhibitors, primary screen, biochemical, fluorescence polarization, uHTS | human 26S proteasome, Ub4-pepOG fluorescence polarization; 20S core pre-blocked with epoxomicin | inhibition, % at 20 µM | 360,000 compounds, 0.59% hits;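 active means inhibition at 20 µM, scaled to each plate's controls, above about 33%, limit read from the data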
Target sequence (O00487 whole entry, looked up): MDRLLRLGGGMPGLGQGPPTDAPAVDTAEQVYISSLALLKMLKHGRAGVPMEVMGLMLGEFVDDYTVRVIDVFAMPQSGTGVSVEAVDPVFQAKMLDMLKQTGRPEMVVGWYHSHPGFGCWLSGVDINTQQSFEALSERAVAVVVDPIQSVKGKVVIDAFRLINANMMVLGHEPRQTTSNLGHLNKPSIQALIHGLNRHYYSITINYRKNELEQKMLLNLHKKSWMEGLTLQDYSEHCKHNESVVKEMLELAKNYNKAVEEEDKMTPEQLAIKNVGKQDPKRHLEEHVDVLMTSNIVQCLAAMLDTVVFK
HNF4A DNA FP: change in binding of human HNF4A to DNA, primary screen, biochemical, fluorescence polarization, FITC-DNA. 360,000 compounds, 0.3% hits. activity change, % at 10 µM. 1 h. AID 1224865, 2016; in the data active means activity change above about 30%, passing the limit was not always enough
NadD inh: inhibitors of S. aureus NadD, primary screen, biochemical, colorimetric, uHTS | inhibition, % at 20 µM | 360,000 compounds, 0.78% hits | purified NadD enzyme, colorimetric absorbance read-out; in the data active means inhibition above about 26%
PP1 counter: PP1-alpha phosphatase inhibitors, primary screen, counter-screen for PP5 inhibitor project, biochemical, fluorescence, OMFP substrate, single point; Serine/threonine-protein phosphatase PP1-alpha catalytic subunit (Homo sapiens), P62136; purified PP1alpha; inhibition, % at 6.7 µM; 320,000 compounds, 0.9% hits;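 active means inhibition above the mean inhibition of all tested compounds plus 3 SD, computed separately for each screening campaign, cut at about 15% in these data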
TPT1 inhibitor: Candida albicans TPT1 enzyme inhibitors, primary screen, biochemical, fluorescence polarization; recombinant caTPT1, FP RNA substrate dephosphorylation; inhibition, % at 5 µM; tRNA 2'-phosphotransferase TPT1 (Candida albicans SC5314); AID 1962, 2009; 300,000 compounds, 0.81% hits;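 active means inhibition above the mean of all tested compounds plus 3 SD, set per screening campaign, cut at about 24% in these data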;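 further: plate controls were DMSO alone for no effect and ferristatin control at 100 nM for full effect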
NadD conf: inhibitors of S. aureus NadD, confirmation, biochemical, colorimetric, single concentration | purified S. aureus NadD, colorimetric enzyme assay | shares compounds with NadD inh | AID 624309, 2012 | 2,000 compounds, 13% hits | inhibition, % at 20 µM; in the data active means inhibition mostly above about 42%, no sharp cut-off; inactive means mostly below about 42%
* marks the source's active call; other numbers are inactive results.

CC1CC(C)(C)CC2(C1)NC(=O)N(CC(=O)Nc1cc(C(F)(F)F)ccc1N1CCCCC1)C2=O (centres undefined) was read as CSN inh 0.1, Rpn11 block 0.0, HNF4A DNA FP 4.7, NadD inh 41.8* and NadD conf 0.1.
Screening COc1ccccc1-c1cc2nc(-c3ccccc3)cc(N3CCN(C(=O)c4ccoc4)CC3)n2n1 returned CSN inh 5.3, Rpn11 block 9.4, HNF4A DNA FP 3.7, NadD inh 46.6* and NadD conf 31.9.
Screening CC1=C(C(=O)N(C)C)CC(CC(=O)NCc2cccc3ccccc23)C(=O)N1CCC1=CCCCC1 (centres undefined) returned CSN inh 2.8, Rpn11 block -3.9, HNF4A DNA FP 2.5 and NadD inh 3.2.
`Cc1nc(S/C(=C\c2ccc(OCc3ccccc3Cl)cc2)C(=O)O)n[nH]1` gave CSN inh -2.2, Rpn11 block -0.3, HNF4A DNA FP 1.8, NadD inh 63.0*, PP1 counter 3.3, TPT1 inhibitor -3.9 and NadD conf 13.0.
Screening O=C(C[n+]1cccc2ccccc21)c1ccc(Cl)cc1 returned CSN inh 6.2, HNF4A DNA FP -3.1, NadD inh -1.7, PP1 counter 1.2 and TPT1 inhibitor 12.8.
O=C(C[C@@H]1C[C@@H]2c3cc(NS(=O)(=O)c4ccc(F)cc4)ccc3O[C@@H]2[C@H](CO)O1)N1CCc2ccccc2C1 was read as CSN inh 5.2, Rpn11 block -5.8, HNF4A DNA FP -4.6 and NadD inh 0.3.
Cc1c(NC(=O)/C(C#N)=C/c2ccc(-c3ccc(Cl)c(Cl)c3)o2)c(=O)n(-c2ccccc2)n1C was read as CSN inh 2.8, Rpn11 block 23.8, HNF4A DNA FP 7.3, NadD inh 32.8*, PP1 counter -0.5, TPT1 inhibitor 0.3 and NadD conf 8.3.
For COc1ccccc1NC(=O)c1cnc(SCC(=O)NCCc2ccccc2)n(C)c1=O the results were CSN inh -0.9, Rpn11 block 9.5, HNF4A DNA FP 1.3, NadD inh 1.6, PP1 counter -6.1 and TPT1 inhibitor -1.5.
For COc1ccccc1-c1cc(C(=O)Nc2sc3c(c2C#N)CCC(C)C3)c2ccccc2n1 (centres undefined) the results were CSN inh 4.2, Rpn11 block 8.2, HNF4A DNA FP 2.1, NadD inh 54.5*, PP1 counter 2.3, TPT1 inhibitor 5.8 and NadD conf 19.2.
`COc1cc(S(=O)(=O)N2CCOCC2)cc(C(=O)OCC(=O)NC2CCCCC2)c1OC` gave CSN inh -3.7, Rpn11 block 0.5, HNF4A DNA FP 1.5, NadD inh -2.1 and PP1 counter -1.9.
Screening CC(NS(=O)(=O)c1ccc(F)cc1)C(c1cccs1)N1CCOCC1 (centres undefined) returned CSN inh 3.4, Rpn11 block -3.5, HNF4A DNA FP -1.5, NadD inh 2.4, PP1 counter -2.6 and TPT1 inhibitor -0.8.
For Cc1ccc(S(=O)(=O)Nc2ccc(F)cc2)cc1C(=O)N1CCOCC1 the results were CSN inh -0.8, Rpn11 block 6.9, HNF4A DNA FP 5.0 and NadD inh -1.8.
`CC(C)(C)c1nnc2sc(SCC(=O)c3ccc(Cl)cc3)nn2c1=O` gave CSN inh -4.4, Rpn11 block 7.7, HNF4A DNA FP -0.7, NadD inh 0.4, PP1 counter 1.9 and TPT1 inhibitor 7.4.
Screening Clc1cc(Cl)c2nc(N3CCCCC3)sc2c1 returned CSN inh 2.6, Rpn11 block 0.6, HNF4A DNA FP -2.3, NadD inh 9.2, PP1 counter -1.9 and TPT1 inhibitor -1.8.
For Cc1ccc(Cc2c(-c3ccco3)nc3ccc(Br)cn23)cc1 the results were CSN inh 33.6, Rpn11 block 20.5, HNF4A DNA FP 9.5, NadD inh 29.7* and NadD conf 17.5.
COC(=O)C1=C(C)N=C2SC(C)C(=O)N2C1/C=C/c1ccccc1OC (centres undefined) was read as CSN inh 10.1, Rpn11 block 10.9, HNF4A DNA FP 2.3, NadD inh 28.6*, PP1 counter 2.5, TPT1 inhibitor 1.1 and NadD conf 44.4.
Screening COc1cc(C#Cc2c(-c3cncn3C)n(C)c3ccc(-c4ccc(OC)c(OC)c4)cc23)cc(OC)c1 returned CSN inh -1.3, Rpn11 block 5.2, HNF4A DNA FP 2.0, NadD inh 37.5*, PP1 counter -0.1 and NadD conf 24.3.
Screening CC(NS(=O)(=O)c1ccc2[nH]c(=O)[nH]c2c1)c1ccc(F)cc1 (centres undefined) returned CSN inh -5.2, Rpn11 block -1.8, HNF4A DNA FP 0.8 and NadD inh 9.8.
For Cc1ccccc1C(=O)Nc1nnc(CC(=O)N/N=C/c2cn(Cc3ccccc3)c3ccccc23)s1 the results were CSN inh 0.9, Rpn11 block 10.8, HNF4A DNA FP -0.2, NadD inh 45.4*, PP1 counter 15.5*, TPT1 inhibitor 1.1 and NadD conf 16.5.
For CCOc1ccc(C(=O)NNC(=O)CCNC(=O)c2ccc(Br)cc2)cc1OC the results were CSN inh -4.0, Rpn11 block -3.2, HNF4A DNA FP -0.1, NadD inh 1.0 and PP1 counter -0.8.
Screening O=C(N/N=C/c1ccc2c(c1)OCO2)c1sc2cccc(Cl)c2c1Cl returned CSN inh -0.9, Rpn11 block 0.8, HNF4A DNA FP -6.7, NadD inh 30.2*, PP1 counter -3.1, TPT1 inhibitor -3.3 and NadD conf 7.1.
`CCc1ccc2[nH]c(=O)c(C3C(C#N)=C(N)Oc4c3ccc3cccnc43)cc2c1` (centres undefined) gave CSN inh 1.9, Rpn11 block 20.8, HNF4A DNA FP -0.3, NadD inh 38.3*, PP1 counter 23.4*, TPT1 inhibitor 5.1 and NadD conf 8.7.
